Active and inactive are the calls of the source. The rule behind the calls is not given here.
Tests used:
[1] = tested on: Mus musculus; test: Antiobesity activity in high fat diet-induced obese C57BL/6J mouse model assessed as decrease in size of adipocytes at 20 mg/kg, ip administered for every other days for 6 weeks by H and E staining based assay; assay type: functional, organism-based
[2] = tested on: 3T3-L1; test: Activation of AMPK pathway in mouse 3T3-L1 cells assessed as increase in ACSL mRNA expression at 0.3 to 1 uM after 24 hrs by RT-qPCR analysis; assay type: cell-based; details: filed as activator, dose 0.3-1 µM
[3] = Half life in Sprague-Dawley rat at 2 mg/kg, iv up to 24 hrs by LC-MS/MS analysis; assay type: ADME, organism-based; details: in vivo
Method in brief: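 Male SD rats (180–220 g, n = 3) received compound in ethanol/saline (5:95), either intravenously at 2 mg/kg or intragastrically at 5 mg/kg. Plasma was sampled at 0, 0.5, 1, 2, 4, 8, 12 and 24 h. Concentrations were measured by LC-MS/MS, and PK parameters were calculated from the concentration–time data.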

[4] = tested on: C2C12; test: Activation of AMPK pathway in mouse C2C12 cells assessed as increase in glucose uptake at 0.3 to 1 uM after 6 hrs by 2-NBDG/Hoechst 33342 staining based Confocal microscopic method; assay type: cell-based; details: filed as activator, dose 0.3-1 µM
Method in brief: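 C2C12 myoblasts kept in DMEM with 10% FBS and 1% penicillin/streptomycin at 37 °C under 5% CO2.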

[5] = tested on: 3T3-L1; test: Cytotoxicity against mouse 3T3-L1 cells assessed as change in LDH releasing level at 5 uM after 6 days by LDH releasing assay; assay type: cell-based; details: 3t3-l1, 144 h, time 6 day
Method in brief: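 Differentiating 3T3-L1 cells were treated at 5 µM for 6 days. Plates were centrifuged and LDH activity in the supernatant was read at 490 nm. Release was expressed as fold = (treated − blank)/(control − blank), with untreated cells as blank and vehicle-differentiated control set to 1.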

[6] = tested on: Mus musculus; test: Antiobesity activity in high fat diet-induced obese C57BL/6J mouse model assessed as insulin level at 20 mg/kg, ip administered for every other days for 6 weeks by ELISA (reference value: 3.5 +/- 0.6 ng/ml); assay type: functional
Method in brief: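 Male C57BL/6J mice (7–8 weeks) fed HFC diet (60% fat, 1% cholesterol) for up to 14 weeks. From week 9, given 20 mg/kg i.p. every other day for 6 weeks in saline with 10% ethanol and 10% castor oil, or vehicle. Body weight and food intake recorded daily. At end, mice fasted 6 h, anesthetized, and blood collected into EDTA. Plasma chemistry run on an auto-analyzer; insulin by ultra-sensitive ELISA.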

[7] = tested on: 3T3-L1; test: Activation of AMPK pathway in adipogenic cocktail-induced mouse 3T3-L1 cells assessed as decrease in ATP level at 1 uM after 24 hrs; assay type: cell-based; details: filed as activator
Method in brief: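 Confluent 3T3-L1 pre-adipocytes exposed to adipogenic cocktail (0.5 mM IBMX, 100 ng/mL dexamethasone, 2 µg/mL insulin) with compound at 0.3 or 1 µM for 24 h. ATP quantified with a commercial luminescent kit and normalized to protein.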

[8] = tested on: 3T3-L1; test: Lipid lowering activity in mouse 3T3-L1 cells assessed as adipogenic cocktail-induced triglyceride levels at 1 uM incubated for 6 days by GPO-POD assay relative to control; assay type: functional; details: time 6 day
Method in brief: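 Confluent 3T3-L1 cells were treated from day 0 in cocktail (IBMX, dexamethasone, insulin) for 3 days, then re-dosed in insulin medium for 3 more days. For dose–response, concentrations were 0–10 µM (0.01, 0.1, 0.3, 1, 3, 10). On day 6, cells were lysed in 0.2% Triton X-100 and TG was measured by GPO-POD and normalized to BCA protein as % of control. EC50 was fitted from the dose–response. N = 4.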

[9] = tested on: 3T3-L1; test: Activation of AMPK pathway in adipogenic cocktail-induced mouse 3T3-L1 cells assessed as increase in AMP to ATP ratio at 1 uM after 24 hrs; assay type: cell-based; details: filed as activator
[10] = AUC(0 to infinity) in Sprague-Dawley rat at 2 mg/kg, iv up to 24 hrs by LC-MS/MS analysis; details: in vivo
[11] = MRT(0 to infinity) in Sprague-Dawley rat at 2 mg/kg, iv up to 24 hrs by LC-MS/MS analysis; details: in vivo
[12] = tested on: 3T3-L1; test: Activation of AMPK pathway in mouse 3T3-L1 cells assessed as increase in CPT-1beta mRNA expression at 1 uM after 24 hrs by RT-qPCR analysis; assay type: cell-based; details: filed as activator

Row | AUC(0-inf) [10] [ng·h/mL] | MRT inf [11] [h] | SMILES | Activity [1] | Activity [2] | half-life [3] [h] | Activity [4] | Activity [5] | Activity [6] [ng/mL] | Activity [7] | Activity [8] [%] | Activity [9] | Activity [12]
1 |  |  | COc1ccc2[nH]c(-c3nc(NCCCCN4CCCC4)c4ccccc4n3)c(C=O)c2c1 | Active | Active | 4.4 | Active | Non-Toxic | 2.2 |  |  |  | 
2 | 671 | 3.56 | CN(C)CCCNc1nc(-c2[nH]c3ccccc3c2C=O)nc2ccccc12 |  |  |  |  |  |  | Active | 20.8 | Active | Active

Reference: ChEMBL document CHEMBL4732044, “Discovery of a promising agent IQZ23 for the treatment of obesity and related metabolic disorders” (Eur J Med Chem, 2020)
